Calls of active or inactive are those of the source. The rule behind the calls is not given here.
Legend:
[1] = biological target: Core antigen (Hepatitis B virus) (UniProt Q03732); experiment: (§1) Inhibition of capsid in HBV infected in human HepAD38 cells assessed as reduction in tetracycline-induced cccDNA formation by measuring reduction in HBe antigen secretion after 14 days by ELISA; type: cell-based
In short: (§2)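 HepAD38 cells, collagen-coated wells, DMEM/F12 with 10% heat-inactivated FBS. Tetracycline withdrawn 7 days to allow DNA synthesis and cccDNA formation; at day 7 tetracycline (0.3 μg/ml) plus compound re-added. Compound at 10 μM or 0.001–10 μM, medium and compound replenished every 5 days. Day-14 supernatant HBeAg by ELISA; EC50 by linear regression.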

[2] = biological target: Core antigen (Hepatitis B virus, UniProt Q03732); experiment: as §1; type: cell-based; in short: as §2
Chain of Core antigen (Q03732 whole entry): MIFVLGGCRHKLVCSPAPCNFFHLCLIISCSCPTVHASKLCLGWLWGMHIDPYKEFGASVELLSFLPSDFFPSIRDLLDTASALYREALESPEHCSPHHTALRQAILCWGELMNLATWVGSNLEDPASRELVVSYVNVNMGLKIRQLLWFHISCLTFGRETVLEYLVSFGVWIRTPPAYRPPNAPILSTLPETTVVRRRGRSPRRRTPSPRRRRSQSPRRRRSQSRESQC

[3] = tested on: Hepatitis B virus; experiment: Antiviral activity against HBV infected in human HepAD38 cells assessed as reduction in intracellular viral DNA level by RT-PCR method; type: functional, organism-based
In short: (§3)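 HBV DNA replication in HepAD38 cells was quantified by RT-PCR following an earlier published method, with data relative to the untreated control. EC50 (50% inhibition of HBV DNA replication) was derived by linear regression. Values are the mean ± SD of two or three replicates from 2 independent experiments.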

[4] = tested on: Hepatitis B virus; experiment: Antiviral activity against HBV infected in human HepAD38 cells assessed as reduction in viral replication by RT-PCR method; type: functional, organism-based; in short: as §3
[5] = biological target: Core antigen (Hepatitis B virus) (UniProt Q03732); experiment: Inhibition of capsid in HBV infected in human HepAD38 cells assessed as reduction in cccDNA formation by measuring reduction in HBe antigen secretion at 3 to 4 uM after 14 days by ELISA relative to control; type: cell-based; in short: as §2
[6] = tested on: PBMC; experiment: (§4) Cytotoxicity against human PBMC by CellTiter 96 non-radioactive cell proliferation colorimetric assay; type: cell-based
In short: (§5)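 A CellTiter 96 colorimetric cell proliferation read-out was used in primary human PBM cells, CEM, Vero and HepG2 cells. CC50 is the concentration that inhibits cell growth by 50%.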

[7] = tested on: Hepatitis B virus; experiment: Antiviral activity against HBV infected in human HepAD38 cells assessed as reduction in extracellular viral DNA level by RT-PCR method; type: functional, organism-based; in short: as §3
[8] = tested on: Vero; experiment: (§6) Cytotoxicity against African green monkey Vero cells by CellTiter 96 non-radioactive cell proliferation colorimetric assay; type: cell-based; conditions: chlorocebus sabaeus, vero; in short: as §5
[9] = tested on: CCRF-CEM; experiment: (§7) Cytotoxicity against human CEM cells by CellTiter 96 non-radioactive cell proliferation colorimetric assay; type: cell-based; conditions: ccrf-cem; in short: as §5
[10] = tested on: HepG2; experiment: Cytotoxicity against human HepG2 cells by CellTiter 96 non-radioactive cell proliferation colorimetric assay; type: cell-based; in short: as §5
[11] = tested on: Hepatitis B virus; experiment: Inhibition of HBV capsid cp149 assembly expressed in Escherichia coli BL21 assessed as spherical capsid aggregation in to clusters at 20 uM preincubated for 1 hr followed by NaCl stimulation measured after overnight incubation by uranyl acetate staining based electron microscopic method
In short: (§8)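 Untagged HBV core residues 1–149 expressed in E. coli BL21 (1 mM IPTG, 16 °C overnight), purified as capsids, dissociated to dimers with 4 M urea in carbonate buffer pH 9.5; >95% pure. Dimers preincubated 1 hr with compound (20 μM), then capsid buffer added (final NaCl 300 mM, Cp149 monomer 10 μM); held 4 °C overnight; uranyl acetate negative-stain EM, single-blind.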

[12] = biological target: Core antigen (Hepatitis B virus) (UniProt Q03732); experiment: Inhibition of capsid in HBV infected in human HepAD38 cells assessed as reduction in cccDNA formation by measuring reduction in HBe antigen secretion at 10 uM after 14 days by ELISA relative to control; type: cell-based; in short: as §2
[13] = tested on: Hepatitis B virus; experiment: Antiviral activity against HBV infected in human HepAD38 cells assessed as reduction in extracellular viral DNA level at 10 uM by RT-PCR method relative to control; type: functional; design: scale not given: the % may be the effect or the level left
In short: (§9)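 HBV DNA replication in HepAD38 cells was quantified by RT-PCR following an earlier published method. Each compound was tested at a single 10 μM concentration. Results are % inhibition ± SD relative to the untreated control.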

[14] = tested on: Hepatitis B virus; experiment: Inhibition of HBV capsid cp149 assembly expressed in Escherichia coli BL21 assessed as formation of disfigured circular assemblies at 20 uM preincubated for 1 hr followed by NaCl stimulation measured after overnight incubation by uranyl acetate staining based electron microscopic method; in short: as §8
[15] = tested on: Hepatitis B virus; experiment: Antiviral activity against HBV infected in human HepDES19 cells assessed as reduction in viral replication; type: functional, organism-based
[16] = tested on: Hepatitis B virus; experiment: Antiviral activity against HBV infected in human HepAD38 cells assessed as reduction in intracellular viral DNA level at 10 uM by RT-PCR method relative to control; type: functional; design: scale not given: the % may be the effect or the level left
In short: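 HepAD38 cells; intracellular HBV DNA quantified by RT-PCR, expressed relative to untreated control; single-point inhibition given as percent at 10 μM, mean ± SD of two or three replicates from 2 independent experiments.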

[17] = tested on: Hepatitis B virus; experiment: Antiviral activity against HBV infected in human HepAD38 cells assessed as inhibition of viral replication at 10 uM by RT-PCR method relative to control; type: functional; in short: as §9
[18] = tested on: Hepatitis B virus; experiment: Inhibition of HBV capsid cp149 assembly expressed in Escherichia coli BL21 at 20 uM preincubated for 1 hr followed by NaCl stimulation measured after overnight incubation by uranyl acetate staining based electron microscopic method; in short: as §8
[19] = as §4; type: cell-based; in short: as §5
[20] = as §6; type: cell-based; conditions: chlorocebus sabaeus, Vero cells; in short: as §5
[21] = as §7; type: cell-based, CCRF-CEM; conditions: CEM (CCRF-CEM) cells; in short: as §5

Chain of Core antigen (Hepatitis B virus) (Q03732 as listed by the source): as the sequence (Q03732 whole entry) above

Compound	EC90 [1] [µM]	EC50 [2] [µM]	EC50 [3] [µM]	EC90 [3] [µM]	EC50 [4] [µM]	EC90 [4] [µM]	CC50 [6] [µM]	EC50 [7] [µM]	EC90 [7] [µM]	CC50 [8] [µM]	CC50 [9] [µM]	CC50 [10] [µM]	inhibition [12] [%]	Activity [16] [%]	inhibition at 10 µM [17] [%]	other results
O=C(Nc1ccc(F)c(F)c1)c1cc(S(=O)(=O)N2CC(F)(F)C2)ccc1F	3.2	1	0.9	9.7	1.2	6.3	69.1	1.2	6.3	14.7	3.7	27	–	–	–	inhibition [5]: 90%; inhibition [11]: Active
O=C(Nc1ccc(F)c(F)c1)c1cc(NS(=O)(=O)C2CC2)ccc1F	> 10	5.5	0.8	8.1	6.9	> 10	39.2	6.9	> 10	30.7	11.8	61.8	61	–	–	Activity [13]: 76%
O=C(Nc1ccc(F)c(F)c1)c1cc(S(=O)(=O)NC2CCCC2)ccc1F	4.6	1.3	0.6	4.3	0.8	7.8	15.6	0.8	7.8	32.7	14	37.1	–	–	–	inhibition [5]: 90%; inhibition [14]: Active; EC50 [15]: 0.14 µM
O=C(Nc1ccc(F)c(F)c1)c1cc(NS(=O)(=O)C2CCCCC2)ccc1F	> 10	9.7	< 0.1	7.9	3.7	≥ 10	> 100	3.7	≥ 10	6.4	74.5	80.4	67	63	–	Activity [13]: 86%
C=C1[C@H](CO)[C@@H](O)C[C@@H]1n1cnc2c(=O)[nH]c(N)nc21.O	–	> 10	≤ 0.0001	0.009	–	–	–	0.0007	0.1	–	–	–	< 1	53	–	–
O=C(Nc1ccc(F)c(F)c1)c1cc(S(=O)(=O)N2CCC(F)(F)C2)ccc1F	–	–	–	–	6.7	> 10	> 100	–	–	21.3	4.8	> 100	–	–	83	–
O=C(Nc1ccc(F)c(F)c1)c1cc(NS(=O)(=O)C2CCCC2)ccc1F	> 10	6	0.3	3.6	2.1	9.5	> 100	2.1	9.5	29.1	54.2	> 100	66	–	–	–
O=C(Nc1ccc(F)c(F)c1)c1cc(S(=O)(=O)NOC2CCCC2)ccc1F	–	–	–	–	2.7	> 10	13	–	–	5.8	6.4	26.4	–	–	82	–
CC(C)(NC(=O)c1cccc(S(=O)(=O)NC2CCCC2)c1)c1ccc(F)c(F)c1	–	–	–	–	> 10	–	> 100	–	–	84.3	64	> 100	–	–	–	inhibition [18]: inactive
Nc1ccn([C@@H]2CS[C@H](CO)O2)c(=O)n1 [LAMIVUDINE]	–	> 10	< 0.01	0.7	–	0.3	–	–	0.3	–	–	> 10	< 1	74	–	CC50 [19]: > 100 µM; CC50 [20]: > 100 µM; CC50 [21]: > 100 µM
O=C(Nc1ccc(F)c(F)c1)c1cc(S(=O)(=O)N2CC(F)(F)C(F)(F)C2)ccc1F	–	–	–	–	9.2	> 10	> 100	–	–	9	≤ 1	> 100	–	–	59	–
CCOC(=O)C1=C(CN2CCOCC2)NC(c2nccs2)=NC1c1ccc(F)cc1Br (centres undefined)	1.9	–	< 0.01	0.05	–	–	–	0.2	1	–	–	–	–	82	–	–
CN(C1CCCC1)S(=O)(=O)c1ccc(F)c(C(=O)Nc2ccc(F)c(F)c2)c1	–	–	–	–	7.7	≥ 10	25.8	–	–	18.3	14.5	48.6	–	–	87	–
